Data set [1] concerns Mus sp. The experiment in a line: (§1) Anticonvulsant activity was evaluated by rotarod toxicity test and was determined 30 min after subcutaneous administration. The format is organism-based. Particulars: in vivo, sc, 0.5 h.
Data set [2] has as its system Mus sp. The data set is described as follows: Anticonvulsant activity was evaluated by metrazole-induced convulsion test and was determined 30 min after subcutaneous administration. The data set is classed as functional. In a few lines: (§2)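 Secondary evaluation in mice. Compound was given intraperitoneally in 30% polyethylene glycol 400. Median effective dose (ED50) was determined against maximal electroshock (MES) or subcutaneous Metrazol (scMet) convulsions. Median toxic dose (TD50) was determined by the rotorod test. All were read 30 min after dosing.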

Data set [3] deals with Mus sp. The data set is described as follows: Anticonvulsant activity was evaluated by maximal electroshock induced convulsion test and was determined 30 min after subcutaneous administration. The format is functional.
Data set [4] deals with Mus musculus. The experiment in a line: Number of animal protected out of 1 was evaluated by metrazole-induced convulsion test at 30 min after subcutaneous administration of >300 mg/kg. The format is functional. In a few lines:
(§3)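 Preliminary screen in small groups of mice (1-4) at 30, 100 and 300 mg/kg. Protection against MES or scMet convulsions, or rotorod toxicity, was scored at 30 min and 4 h after dosing. The smallest dose giving activity was recorded for each test.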

The test system of data set [5] is Mus musculus. The experiment in a line: Number of animals protected out of 1 was evaluated by rotarod toxicity test and was determined 30 min t 30 min after subcutaneous administration of >300 mg/kg. The format is functional.
For data set [6], the system named is Mus sp. The data set is described as follows: Number of animals protected out of 1 was evaluated by maximal electroshock induced convulsion test at 30 min after subcutaneous administration of >300 mg/kg. The format is functional. The method in brief: as §3
Data set [7] relates to Mus musculus. The experiment in a line: Number of animal protected out of 4 was evaluated by metrazole-induced convulsion test at 30 min after subcutaneous administration of >300 mg/kg. The format is functional. In a few lines:
as §3

In data set [8] the test system is Mus sp. The experiment in a line: Number of animals protected out of 4 was evaluated by rotarod toxicity test and was determined 30 min t 30 min after subcutaneous administration of >300 mg/kg. The data set is classed as functional. In a few lines: as §3
Data set [9] relates to Mus musculus. The data set is described as follows: Anticonvulsant activity was evaluated by rotarod toxicity test and was determined 30 min after administration. The format is organism-based. Particulars: in vivo, 0.5 h. In a few lines:
as §2

The test system of data set [10] is Mus musculus. The experiment in a line: Anticonvulsant activity was evaluated by metrazole-induced convulsion test after subcutaneous administration. The data set is classed as functional. Particulars: sc. The method in brief: as §2
Data set [11] relates to Mus musculus. The experiment in a line: Number of animals protected out of 4 was evaluated by maximal electroshock induced convulsion test at 30 min after subcutaneous administration of >300 mg/kg. The data set is classed as functional. In a few lines: as §3
Data set [12] relates to Mus musculus. The data set is described as follows: Anticonvulsant activity was evaluated by maximal electroshock induced convulsion test after subcutaneous administration. The format is functional. As to conditions: sc.
A short description of data set [13]: Anticonvulsant activity was evaluated by rotarod toxicity test after subcutaneous administration. The format is organism-based. Particulars: mouse, in vivo, sc.
Data set [14] is described as follows: as §1. The data set is classed as organism-based. Particulars: mouse, in vivo, sc.
The test system of data set [15] is Mus musculus. The experiment in a line: Number of animals protected out of 1 was evaluated by maximal electroshock induced convulsion test at 30 min after subcutaneous administration of 300 mg/kg. The data set is classed as functional. In a few lines:
as §3

Data set [16] has as its system Mus musculus. The data set is described as follows: Number of animal protected out of 1 was evaluated by metrazole-induced convulsion test at 30 min after subcutaneous administration of 30 mg/kg. The data set is classed as functional. The method in brief:
as §3

A short description of data set [17]: Anticonvulsant activity was evaluated by rotarod toxicity test after subcutaneous administration. The format is organism-based. Particulars: mouse, in vivo, sc.
Data set [18] has as its system Mus musculus. The experiment in a line: Anticonvulsant activity was evaluated by maximal electroshock induced convulsion test after subcutaneous administration. The data set is classed as functional. As to conditions: sc.

On to `CCOC(=O)N1CCCC(Cl)(c2ccccc2)C1=O` (centres undefined), for which the Activity was > 300 mg/kg in the data set with Mus sp. [1], 300 mg/kg in the data set with Mus sp. [2] and >300 mg/kg with Mus sp. [3].

As to `CCOC(=O)N(C)C(=O)C(CC)(OCc1ccccc1)c1ccccc1` (centres undefined), the “No. of animals protected” value with Mus musculus [4], in the data set with Mus musculus [5] and in the data set on Mus sp. [6] was 0 throughout. Besides, the Activity in the data set on Mus sp. [1] is > 300 mg/kg; with Mus sp. [2] it was >300 mg/kg; in the data set with Mus sp. [3] it was >300 mg/kg.

As for `CCCC(C)OC(=O)N1CCCC(O)(c2ccccc2)C1=O` (centres undefined), the results for the “No. of animals protected” value in the data set on Mus musculus [7], with Mus sp. [8] and in the data set on Mus sp. [6] were 1, 0 and 1, respectively. The Activity with Mus sp. [1] is > 300 mg/kg; in the data set with Mus sp. [2] it was 300 mg/kg; with Mus sp. [3] it was 300 mg/kg.

Consider `O=C(CBr)OC1(c2ccccc2)CCCNC1=O` (centres undefined), for which the Activity in the data set with Mus musculus [9] was > 300 mg/kg; in the data set on Mus sp. [2], 300 mg/kg; in the data set on Mus sp. [3] it was >300 mg/kg.

For `CCOC(=O)N1CCCC(OC)(c2ccccc2)C1=O` (centres undefined), the ED50 in the data set with Mus musculus [10] turned out to be 124 mg/kg; in the data set with Mus musculus [12], 225 mg/kg. Also, the “No. of animals protected” value in the data set on Mus musculus [4] was 1; with Mus musculus [11], 2; in the data set on Mus sp. [8] it was 0. Further, the Activity with Mus sp. [1] was > 300 mg/kg; in the data set with Mus sp. [2] it was 300 mg/kg; in the data set on Mus sp. [3], 300 mg/kg. Further, the TD50 in data set [13] is > 300 mg/kg.

For the compound `COC1(c2ccccc2)CCCNC1=O` (centres undefined), the ED50 in the data set on Mus musculus [10] stood at 49.6 mg/kg; in the data set on Mus musculus [12] it was 121 mg/kg. Further, the “No. of animals protected” value in the data set with Mus musculus [7] is given as 4; in the data set on Mus sp. [8] it was 4; with Mus sp. [6] it was 1. Also, the Activity in the data set with Mus sp. [1] was 300 mg/kg; in the data set on Mus sp. [2] it was 300 mg/kg; in the data set with Mus sp. [3], 100 mg/kg. Further, the TD50 at 0.5 h in data set [14] was determined as 239 mg/kg.

As for `CCC(O)(C(=O)NC)c1ccccc1` (centres undefined), the “No. of animals protected” value was found to be 0 with Mus musculus [4], 0 with Mus sp. [8] and 1 with Mus sp. [6]. Besides, the Activity is > 300 mg/kg in the data set on Mus sp. [1], >300 mg/kg in the data set on Mus sp. [2] and 300 mg/kg in the data set with Mus sp. [3].

With `CCOC(=O)N1CCCC(O)(c2ccccc2)C1=O` (centres undefined), the results for the ED50 with Mus musculus [10] and with Mus musculus [12] were 124 mg/kg and 132 mg/kg, respectively. Also, the “No. of animals protected” value with Mus sp. [8] stood at 0; in the data set on Mus musculus [15], 1; with Mus musculus [16], 1. Moreover, the Activity in the data set on Mus sp. [1] is > 300 mg/kg; in the data set with Mus sp. [2] it was 30 mg/kg; with Mus sp. [3], 300 mg/kg. Further, the TD50 in data set [13] stood at 451 mg/kg.

For the compound `O=C1NCCCC1(O)c1ccccc1` (centres undefined), the “No. of animals protected” value in the data set with Mus musculus [4], in the data set on Mus sp. [8] and in the data set on Mus sp. [6] was 0 throughout. Moreover, the results for the Activity in the data set on Mus sp. [1], in the data set on Mus sp. [2] and in the data set on Mus sp. [3] were > 300 mg/kg, >300 mg/kg and >300 mg/kg, respectively.

Take `CCOC(=O)N1CCCC(OC(C)=O)(c2ccccc2)C1=O` (centres undefined): the “No. of animals protected” value with Mus musculus [4], in the data set with Mus sp. [8] and with Mus sp. [6] was 0 in each case. The Activity was > 300 mg/kg in the data set on Mus musculus [9], >300 mg/kg with Mus sp. [2] and >300 mg/kg in the data set with Mus sp. [3].

Turning to `CN1CCCC(O)(c2ccccc2)C1=O` (centres undefined), the ED50 came out at 128 mg/kg in the data set with Mus musculus [10] and 84.4 mg/kg in the data set with Mus musculus [12]. Besides, the “No. of animals protected” value in the data set with Mus musculus [7] amounted to 4; in the data set with Mus sp. [8], 0; in the data set with Mus sp. [6], 1. Besides, the TD50 in [13] came to 350 mg/kg. The Activity is > 300 mg/kg with Mus musculus [9], 300 mg/kg with Mus sp. [2] and 100 mg/kg in the data set with Mus sp. [3].

Consider `CCOC(=O)N1CCCC(OCC2CCCCC2)(c2ccccc2)C1=O` (centres undefined), for which the “No. of animals protected” value in the data set with Mus musculus [4], in the data set with Mus sp. [8] and in the data set on Mus sp. [6] was 0 throughout. Further, the Activity in the data set on Mus sp. [1] is > 300 mg/kg; in the data set on Mus sp. [2], >300 mg/kg; with Mus sp. [3], >300 mg/kg.

As for `CCOC(=O)N1CCCC(c2ccccc2)C1=O` (centres undefined), the “No. of animals protected” value with Mus musculus [4], with Mus sp. [8] and in the data set on Mus sp. [6] was 0 each time. For the same compound, the Activity is > 300 mg/kg in the data set on Mus sp. [1], >300 mg/kg in the data set with Mus sp. [2] and >300 mg/kg in the data set on Mus sp. [3].

For `CCOC(=O)NCCCC(O)(C(=O)OC)c1ccccc1` (centres undefined), the “No. of animals protected” value with Mus musculus [4], with Mus musculus [5] and in the data set with Mus sp. [6] was 0 throughout. The Activity is > 300 mg/kg in the data set on Mus sp. [1], >300 mg/kg in the data set on Mus sp. [2] and >300 mg/kg with Mus sp. [3].

`CCC(OCc1ccccc1)(C(=O)NC)c1ccccc1` (centres undefined): the “No. of animals protected” value in the data set with Mus musculus [4], in the data set with Mus sp. [8] and in the data set with Mus sp. [6] was 0 in each case. Also, the Activity was > 300 mg/kg in the data set with Mus sp. [1], >300 mg/kg in the data set with Mus sp. [2] and >300 mg/kg in the data set with Mus sp. [3].

`CCOC(=O)N1CCCC(N)(c2ccccc2)C1=O` (centres undefined): the “No. of animals protected” value is on record as 1 in the data set with Mus musculus [4], 4 in the data set with Mus sp. [8] and 1 with Mus sp. [6]. For the same compound, the Activity in the data set on Mus musculus [9], with Mus sp. [2] and in the data set on Mus sp. [3] was 300 mg/kg each time.

In the case of `O=C(CCl)N1CCCC(O)(c2ccccc2)C1=O` (centres undefined), the Activity in the data set with Mus sp. [1] was > 300 mg/kg; in the data set on Mus sp. [2], >300 mg/kg; with Mus sp. [3] it was >300 mg/kg.

In the case of `O=C(CCCl)NCc1ccccc1` [BECLAMIDE], the 50% effective dose (ED50) amounted to 117 mg/kg in the data set with Mus musculus [10] and 185 mg/kg in the data set on Mus musculus [12]. Also, the TD50 in [13] was 278 mg/kg.

Regarding `CCCC(C)(COC(N)=O)COC(N)=O` [MEPROBAMATE], the ED50 in the data set on Mus musculus [10] came out at 31.5 mg/kg; in the data set with Mus musculus [12] it was 120 mg/kg. This compound gave a TD50 in [17] of 125 mg/kg.

On to `NC(=O)NC(=O)Cc1ccccc1` [PHENACEMIDE], for which the TD50 in data set [17] came out at 421 mg/kg. Further, the ED50 in the data set on Mus musculus [18] is 87.3 mg/kg.

In the case of `CCCC(CCC)C(=O)O` [VALPROIC ACID], the ED50 in the data set with Mus musculus [10] worked out at 149 mg/kg.

For the origin of these results see ChEMBL document CHEMBL1122568, “Synthesis and anticonvulsant activity of some substituted lactams and amides” (J Med Chem, 1984).
